Tests used:
Enterovirus A71 = experiment: Inhibition concentration against EV-71; assay type: functional, organism-based; conditions: Enterovirus A
[1] = (§1) Cytotoxicity against human rhabdomyosarcoma (RD) cells; assay type: functional; conditions: Homo sapiens, RD
[2] = as §1; assay type: functional
Procedure, shortened: (§2)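 Test compound at various concentrations added to D551 (human normal skin fibroblast), WI38 (human normal lung fibroblast) or RD cells; incubated 96 h at 37 °C; cells harvested and viable cells counted by trypan blue staining. Triplicate, at least twice.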

[3] = Cytotoxicity against human normal skin fibroblast (D551) cells; assay type: cell-based; conditions: D551 normal skin fibroblast cells; procedure, shortened: as §2
[4] = Cytotoxicity against human normal skin fibroblast (W138) cells; assay type: cell-based; conditions: W138 normal skin fibroblast cells; procedure, shortened: as §2
[5] = Selectivity index (D551/EV71) of the compound; assay type: functional
[6] = Selectivity index (RD/EV71) of the compound; assay type: functional
[7] = selectivity index of the compound; assay type: functional
Coxsackievirus [8] = experiment: Inhibition concentration against coxsackie virus A10; assay type: functional, organism-based
Procedure, shortened: (§3)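 Plaque reduction on Vero cell monolayers infected to give about 50-100 plaques per monolayer in virus control; test compound diluted into agar-medium overlay; 96 h at 35 °C, crystal violet staining, plaques counted. […] Triplicate well means, at least two experiments.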

Coxsackievirus [9] = experiment: Inhibition concentration against coxsackie virus A16; assay type: functional, organism-based; procedure, shortened: as §3
Coxsackievirus [10] = experiment: Inhibition concentration against coxsackie virus A24; assay type: functional, organism-based; procedure, shortened: as §3
Coxsackievirus [11] = experiment: Inhibition concentration against coxsackie virus A9; assay type: functional, organism-based; procedure, shortened: as §3
Coxsackievirus [12] = experiment: Inhibition concentration against coxsackie virus B1; assay type: functional, organism-based; procedure, shortened: as §3
Coxsackievirus [13] = experiment: Inhibition concentration against coxsackie virus B2; assay type: functional, organism-based; procedure, shortened: as §3
Coxsackievirus [14] = experiment: Inhibition concentration against coxsackie virus B3; assay type: functional, organism-based; procedure, shortened: as §3
Coxsackievirus [15] = experiment: Inhibition concentration against coxsackie virus B4; assay type: functional, organism-based; procedure, shortened: as §3
Coxsackievirus [16] = experiment: Inhibition concentration against coxsackie virus B5; assay type: functional, organism-based; procedure, shortened: as §3
Coxsackievirus [17] = experiment: Inhibition concentration against coxsackie virus B6; assay type: functional, organism-based; procedure, shortened: as §3
Enterovirus [18] = experiment: Inhibition concentration against echovirus 29; assay type: functional, organism-based; procedure, shortened: as §3
Enterovirus [19] = experiment: Inhibition concentration against echovirus 9; assay type: functional, organism-based; procedure, shortened: as §3
Enterovirus [20] = experiment: Inhibition Concentration against enterovirus 68; assay type: functional, organism-based; procedure, shortened: as §3
Enterovirus [21] = experiment: Inhibition concentration against EV-71 (1743) genotype B; assay type: functional, organism-based; procedure, shortened: as §3
Enterovirus [22] = experiment: Inhibition concentration against EV-71 (2086) genotype C; assay type: functional, organism-based; procedure, shortened: as §3
Enterovirus [23] = experiment: Inhibition concentration against EV-71 (2231) genotype C; assay type: functional, organism-based; procedure, shortened: as §3
Enterovirus [24] = experiment: Inhibition concentration against EV-71 (BrCR) genotype A; assay type: functional, organism-based; procedure, shortened: as §3
Human alphaherpesvirus 2 = experiment: Inhibition concentration against herpes simplex virus; assay type: functional, organism-based; procedure, shortened: as §3
[25] = tested on: unidentified influenza virus; experiment: Inhibition concentration against influenza A (WSN); assay type: functional, organism-based
Procedure, shortened: (§4)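 Plaque reduction assay on Vero cell monolayers. Virus was added at a dose giving about 50-100 plaques per monolayer in virus controls. Compound was diluted into the agar-medium overlay, tested up to 25 µM. Plates were incubated 96 h at 35 °C, stained with crystal violet, and plaques counted.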

[26] = tested on: unidentified influenza virus; experiment: Inhibition concentration against influenza B […]; assay type: functional, organism-based; procedure, shortened: as §4
Enterovirus [27] = experiment: Inhibition concentration against human rhinovirus 14; assay type: functional, organism-based; procedure, shortened: as §3
Enterovirus [28] = experiment: Inhibition concentration against human rhinovirus 2; assay type: functional, organism-based; procedure, shortened: as §3
[29] = Selectivity index (W138/EV71) of the compound; assay type: functional

**Q.** What does the source list for O=C1N(CCCCCOc2ccc(Br)cc2)CCN1c1ccccc1?
**A.** IC50 (Enterovirus A71): 10.7 µM; CC50 [1]: > 25 µM

**Q.** What does the source list for O=C1N(CCCCCOc2ccc(Cl)cc2)CCN1c1ccncc1?
**A.** IC50 (Enterovirus A71): 1.35 µM; CC50 [2]: > 25 µM

**Q.** For O=C1N(CCCCCCOc2cccc3ccccc23)CCN1c1ccncc1, which IC50 (Enterovirus A71) is on record?
**A.** > 6.25 µM

**Q.** What about the CC50 [1] of the same compound?
**A.** 6.25 µM

**Q.** What does the source list for COc1ccc(OCCCCCCN2CCN(c3ccncc3)C2=O)c(Cl)c1?
**A.** IC50 (Enterovirus A71): > 25 µM; CC50 [1]: > 25 µM

**Q.** Which IC50 (Enterovirus A71) does the source give for O=C1N(CCCCCCOc2ccc(C(F)(F)F)cc2)CCN1c1ccnc(Cl)c1 here?
**A.** > 25 µM

**Q.** And the CC50 [1]?
**A.** > 25 µM

**Q.** With CN(C)c1cccc(OCCCCCCN2CCN(c3ccncc3)C2=O)c1 as the compound, how does the IC50 (Enterovirus A71) read?
**A.** > 25 µM

**Q.** What about the CC50 [1] of the same compound?
**A.** > 25 µM

**Q.** With O=C1N(CCCCCOc2ccc(C(F)(F)F)cc2)CCN1c1ccncn1 as the compound, how does the IC50 (Enterovirus A71) read?
**A.** > 25 µM

**Q.** And the CC50 [1]?
**A.** > 25 µM

**Q.** What does the source list for O=C1N(CCCCCCCOc2ccc(C(F)(F)F)cc2)CCN1c1ccncc1?
**A.** IC50 (Enterovirus A71): 0.61 µM; CC50 [1]: 6.25 µM

**Q.** Which IC50 (Enterovirus A71) does the source give for N#Cc1ccc(-c2ccc(OCCCCCN3CCN(c4ccncc4)C3=O)cc2)cc1 here?
**A.** 2.66 µM

**Q.** What about the CC50 [1] of the same compound?
**A.** > 25 µM

**Q.** What does the source list for O=C1N(CCCCCCOc2ccc(Cl)cc2)CCN1c1ccccc1?
**A.** IC50 (Enterovirus A71): 10.8 µM; CC50 [1]: > 25 µM

**Q.** Which CC50 [3] does the source give for O=C1N(CCCCCCOc2ccc(-c3cccs3)cc2)CCN1c1ccncc1 here?
**A.** 46 µM

**Q.** And the IC50 (Enterovirus A71)?
**A.** 0.3 µM

**Q.** And the CC50 [2]?
**A.** > 25 µM

**Q.** And the CC50 [4]?
**A.** 60 µM

**Q.** And the Selectivity index [5]?
**A.** 153

**Q.** And the Selectivity index [6]?
**A.** > 83

**Q.** And the Selectivity index [7]?
**A.** 200

**Q.** Which IC50 (Enterovirus A71) does the source give for N#Cc1ccc(OCCCCCCN2CCN(c3ccncc3)C2=O)cc1 here?
**A.** > 0.39 µM

**Q.** And the CC50 [1]?
**A.** 0.39 µM

**Q.** For O=C1N(CCCCCCOc2ccc(C(F)(F)F)cc2)CCN1c1ccncn1, which IC50 (Enterovirus A71) is on record?
**A.** > 25 µM

**Q.** What about the CC50 [1] of the same compound?
**A.** > 25 µM

**Q.** Which IC50 (Enterovirus A71) does the source give for O=C1N(CCCCCCOc2ccc(C(F)(F)F)cc2)CCN1c1cccnc1 here?
**A.** 2.1 µM

**Q.** And the CC50 [1]?
**A.** > 25 µM

**Q.** With O=C1N(CCCCCCOc2ccc(Br)cc2)CCN1c1ccncn1 as the compound, how does the IC50 (Enterovirus A71) read?
**A.** > 25 µM

**Q.** What about the CC50 [1] of the same compound?
**A.** > 25 µM

**Q.** With Cc1ccc(OCCCCCCN2CCN(c3cccnc3)C2=O)cc1 as the compound, how does the IC50 (Enterovirus A71) read?
**A.** > 25 µM

**Q.** And the CC50 [1]?
**A.** > 25 µM

**Q.** With O=C1N(CCCCCOc2ccc(-c3cccs3)cc2)CCN1c1ccncc1 as the compound, how does the IC50 (Enterovirus A71) read?
**A.** 0.58 µM

**Q.** What about the CC50 [2] of the same compound?
**A.** > 25 µM

**Q.** With O=C1N(CCCCCOc2ccc(Br)cc2)CCN1c1ccnc(Cl)c1 as the compound, how does the IC50 (Enterovirus A71) read?
**A.** > 25 µM

**Q.** And the CC50 [1]?
**A.** > 25 µM

**Q.** With O=C1N(CCCCCCOc2ccc(Cl)cc2)CCN1c1ccncn1 as the compound, how does the IC50 (Enterovirus A71) read?
**A.** > 25 µM

**Q.** What about the CC50 [1] of the same compound?
**A.** > 25 µM

**Q.** Which results are given for O=C1N(CCCCCCOc2ccc(-c3ccoc3)cc2)CCN1c1ccncc1?
**A.** IC50 (Enterovirus A71): 0.58 µM; CC50 [1]: > 25 µM

**Q.** For O=C1N(CCCCCOc2ccc(-c3ccc([N+](=O)[O-])cc3)cc2)CCN1c1ccncc1, which CC50 [3] is on record?
**A.** > 100 µM

**Q.** And the IC50 (Enterovirus A71)?
**A.** 0.59 µM

**Q.** And the CC50 [1]?
**A.** > 25 µM

**Q.** And the CC50 [4]?
**A.** > 100 µM

**Q.** Which IC50 (Enterovirus A71) does the source give for Cc1ccc(OCCCCCCN2CCN(c3ccncc3)C2=O)cc1 here?
**A.** 6.36 µM

**Q.** And the CC50 [1]?
**A.** > 25 µM

**Q.** Which results are given for O=C1N(CCCCCOc2ccc(C(F)(F)F)cc2)CCN1c1ccncc1?
**A.** IC50 (Enterovirus A71): 1.35 µM; CC50 [1]: 12.5 µM

**Q.** What does the source list for O=C1N(CCCCCCOc2ccc(C(F)(F)F)cc2)CCN1c1ccncc1?
**A.** CC50 [3]: 55 µM; IC50 (Coxsackievirus [8]): 15.7 µM; IC50 (Coxsackievirus [9]): > 25 µM; IC50 (Coxsackievirus [10]): 0.47 µM; IC50 (Coxsackievirus [11]): 1.44 µM; IC50 (Coxsackievirus [12]): 5.6 µM; IC50 (Coxsackievirus [13]): > 25 µM; IC50 (Coxsackievirus [14]): > 25 µM; IC50 (Coxsackievirus [15]): > 25 µM; IC50 (Coxsackievirus [16]): > 25 µM; IC50 (Coxsackievirus [17]): > 25 µM; IC50 (Enterovirus [18]): > 25 µM; IC50 (Enterovirus [19]): 2.61 µM; IC50 (Enterovirus [20]): 4.67 µM; IC50 (Enterovirus [21]): 0.75 µM; IC50 (Enterovirus [22]): 0.51 µM; IC50 (Enterovirus [23]): 1.35 µM; IC50 (Enterovirus [24]): 1.37 µM; IC50 (Human alphaherpesvirus 2): > 25 µM; IC50 (Enterovirus A71): 0.58 µM; IC50 [25]: > 25 µM; IC50 [26]: > 25 µM; IC50 (Enterovirus [27]): > 12.5 µM; IC50 (Enterovirus [28]): > 25 µM; CC50 [1]: > 25 µM; CC50 [4]: 36 µM; Selectivity index [5]: 108; Selectivity index [6]: > 43; Selectivity index [29]: 71

**Q.** What does the source list for O=C1N(CCCCCCOc2cccc3cccnc23)CCN1c1ccncc1?
**A.** IC50 (Enterovirus A71): > 25 µM; CC50 [1]: > 25 µM

**Q.** Which results are given for O=C1N(CCCCCCOc2ccc(Br)cc2)CCN1c1ccncc1?
**A.** CC50 [3]: 46 µM; IC50 (Coxsackievirus [8]): 5.88 µM; IC50 (Coxsackievirus [9]): > 25 µM; IC50 (Coxsackievirus [10]): 0.55 µM; IC50 (Coxsackievirus [11]): 0.77 µM; IC50 (Coxsackievirus [12]): 5.1 µM; IC50 (Coxsackievirus [13]): > 25 µM; IC50 (Coxsackievirus [14]): > 25 µM; IC50 (Coxsackievirus [15]): > 25 µM; IC50 (Coxsackievirus [16]): > 25 µM; IC50 (Coxsackievirus [17]): > 25 µM; IC50 (Enterovirus [18]): > 25 µM; IC50 (Enterovirus [19]): 2.82 µM; IC50 (Enterovirus [20]): 2.13 µM; IC50 (Enterovirus [21]): 0.6 µM; IC50 (Enterovirus [22]): 0.31 µM; IC50 (Enterovirus [23]): 1.15 µM; IC50 (Enterovirus [24]): 1.26 µM; IC50 (Human alphaherpesvirus 2): > 25 µM; IC50 (Enterovirus A71): 0.35 µM; IC50 [25]: > 25 µM; IC50 [26]: > 25 µM; IC50 (Enterovirus [27]): 11.6 µM; IC50 (Enterovirus [28]): > 25 µM; CC50 [1]: > 25 µM; CC50 [4]: 50 µM; Selectivity index [5]: 148; Selectivity index [6]: > 71; Selectivity index [29]: 161
